The text below walks through data of ChEMBL document CHEMBL1142894, “Preparation of 5-aryl-3-alkylthio-l,2,4-triazoles and corresponding sulfones with antiinflammatory-analgesic activity” (Bioorg Med Chem, 2007).

The source made the active and inactive calls. The rule behind the calls is not given here.

The test system of series [1] is Mus musculus. Kind of series: Inhibition of carrageenan-induced paw edema in Swiss albino mouse at 50 mg/kg, po after 270 mins relative to control. Format: functional. Conditions: 4.5 h. In short, it runs like this: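 Mice, n = 6 per group. Test agent given orally as a suspension in 0.5% sodium CMC in distilled water; controls received vehicle only. Afterwards, 0.5 mg/25 ll carrageenan in saline (154 mM NaCl) injected subplantar into the right hind paw, saline into the left. Right-minus-left footpad thickness measured by dial gauge caliper every 90 min for 6 h. Inhibition is relative to vehicle-control group means.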
Background: The carrageenan paw model is a standard test of acute inflammation.

For series [2], the system named is Mus musculus. Kind of series: Inhibition of carrageenan-induced paw edema in Swiss albino mouse at 25 mg/kg, po after 270 mins relative to control. Type of series: functional. The note with it: 4.5 h. In outline:
(§1)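 Oral dosing in 0.5% CMC; vehicle to controls. Then carrageenan (0.5 mg/25 ll, freshly suspended in 154 mM saline) injected into the right hind paw subplantar tissue; saline into the left paw. Right-left footpad thickness difference measured by dial gauge calliper every 90 min over 6 h. Inhibition % is relative to vehicle control. n = 6; mean ± SEM.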

The test system of series [3] is Mus musculus. Kind of series: Antiinflammatory activity against carrageenan-induced paw edema in Swiss albino mouse assessed as swelling thickness at 25 mg/kg, po after 270 mins. Format: functional. In outline:
as §1

Series [4] has as its system Mus musculus. In words: Antiinflammatory activity against carrageenan-induced paw edema in Swiss albino mouse assessed as swelling thickness at 50 mg/kg, po after 270 mins. Format: functional. In short, it runs like this: as §1
Series [5] deals with Mus musculus. Kind of series: Antiinflammatory activity against carrageenan-induced paw edema in Swiss albino mouse assessed as swelling thickness at 200 mg/kg, po after 180 mins. Format: functional. In short, it runs like this:
as §1

In series [6] the test system is Mus musculus. Kind of series: Inhibition of carrageenan-induced paw edema in Swiss albino mouse at 50 mg/kg, po after 180 mins relative to control. Format: functional. The note with it: 3 h. In outline:
as §1

In series [7] the test system is Mus musculus. In words: Gastric-ulcerogenic effect in Swiss albino mouse assessed as lesions at 100 mg/kg, po. Format: functional, organism-based. Also on record: dose 100 mg/kg. In outline:
(§2)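 Mice killed under deep ether anesthesia 3 h after the writhing test; the oral dose in 0.5% CMC was the one used in that test. Stomachs removed, opened along the great curvature and examined under a dissecting microscope for lesions or bleeding. Reported as ratio of ulceration; n = 6.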

Series [8] deals with Mus musculus. Kind of series: Antiinflammatory activity against carrageenan-induced paw edema in Swiss albino mouse assessed as swelling thickness at 100 mg/kg, po after 360 mins. Type of series: functional. In outline:
as §1

Series [9] concerns Mus musculus. In words: Inhibition of carrageenan-induced paw edema in Swiss albino mouse at 100 mg/kg, po after 360 mins relative to control. Type of series: functional. Conditions: 6 h. In short, it runs like this: as §1
Series [10] concerns Mus musculus. In words: Inhibition of p-benzoquinone-induced writhing in Swiss albino mouse at 25 mg/kg, po relative to control. Format: functional. In short, it runs like this:
(§3)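 Mice, n = 6 per group, dosed orally with a suspension in 0.5% sodium CMC. 60 min later, 0.1 ml/10 g of 2.5% […] p-benzoquinone in distilled water given ip. Abdominal writhes counted per animal for 15 min, starting 5 min after injection. Expressed as % change in mean writhing count versus vehicle controls.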
A general note: Writhing tests count abdominal constrictions after an irritant is injected.

Series [11] deals with Mus musculus. Kind of series: Inhibition of carrageenan-induced paw edema in Swiss albino mouse at 200 mg/kg, po after 90 mins relative to control. The note with it: 1.5 h. Type of series: functional. In short, it runs like this:
as §1

Series [12] has as its system Mus musculus. In words: Antiinflammatory activity against carrageenan-induced paw edema in Swiss albino mouse assessed as swelling thickness at 25 mg/kg, po after 90 mins. Type of series: functional. In short, it runs like this:
as §1

Series [13] has as its system Mus musculus. Kind of series: Inhibition of carrageenan-induced paw edema in Swiss albino mouse at 200 mg/kg, po after 180 mins relative to control. Type of series: functional. Conditions: 3 h. In outline: as §1
The test system of series [14] is Mus musculus. In words: Analgesic activity against p-benzoquinone-induced abdominal constriction in Swiss albino mouse assessed as number of writhings at 100 mg/kg, po. Type of series: functional, Abdomen. In short, it runs like this: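 Test samples given orally in 0.5% CMC; vehicle to controls. 60 min later, 2.5% (v/v) p-benzoquinone in distilled water, 0.1 ml/10 g, given i.p. Mice housed singly; writhes counted for 15 min starting 5 min after injection. Activity is % change from vehicle controls. n = 6; mean ± SEM.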

The test system of series [15] is Mus musculus. Kind of series: Acute toxicity in Swiss albino mouse assessed as lethal effect at 100 mg/kg/day, po after 72 hrs. Conditions: in vivo. Also on record: route oral. Format: organism-based. In outline:
(§4)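 Oral single dose suspended in 0.5% carboxymethylcellulose, given after a 24 h fast; food and water returned 1 h after dosing. Vehicle-only controls. Mice observed at 1 h, then once daily for 72 h, for toxic signs and mortality.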

The subject of series [16] is Mus musculus. In words: Inhibition of p-benzoquinone-induced writhing in Swiss albino mouse at 50 mg/kg, po relative to control. Type of series: functional. In outline: as §3
In series [17] the test system is Mus musculus. Kind of series: Gastric-ulcerogenic effect in Swiss albino mouse assessed as lesions at 50 mg/kg, po. Format: functional, organism-based. Also on record: dose 50 mg/kg. In outline:
as §2

For series [18], the system named is Mus musculus. Kind of series: Antiinflammatory activity against carrageenan-induced paw edema in Swiss albino mouse assessed as swelling thickness at 25 mg/kg, po after 360 mins. Format: functional. In outline:
as §1

Series [19] has as its system Mus musculus. Kind of series: Acute toxicity in Swiss albino mouse assessed as lethal effect at 25 mg/kg/day, po after 72 hrs. The note with it: in vivo. Format: organism-based. Also on record: route oral. In outline:
as §4

The subject of series [20] is Mus musculus. In words: Antiinflammatory activity against carrageenan-induced paw edema in Swiss albino mouse assessed as swelling thickness at 200 mg/kg, po after 270 mins. Format: functional. In outline: as §1
Series [21] has as its system Mus musculus. Kind of series: Inhibition of p-benzoquinone-induced writhing in Swiss albino mouse at 100 mg/kg, po relative to control. Format: functional. In outline:
as §3

Series [22] has as its system Mus musculus. Kind of series: Inhibition of carrageenan-induced paw edema in Swiss albino mouse at 25 mg/kg, po after 180 mins relative to control. The note with it: 3 h. Type of series: functional. In short, it runs like this:
as §1

Series [23] deals with Mus musculus. In words: Inhibition of carrageenan-induced paw edema in Swiss albino mouse at 100 mg/kg, po after 270 mins relative to control. Format: functional. The note with it: 4.5 h. In short, it runs like this: as §1
Series [24] deals with Mus musculus. In words: Antiinflammatory activity against carrageenan-induced paw edema in Swiss albino mouse assessed as swelling thickness at 100 mg/kg, po after 180 mins. Type of series: functional. In short, it runs like this: as §1

With `CCS(=O)(=O)c1nc(-c2ccc(Cl)cc2)n[nH]1`, the inhibition in vivo at 50 mg/kg with Mus musculus [1] came out at 42.6%; in the series with Mus musculus [6] it was 39.2%; with Mus musculus [16], 59.5%. Moreover, the inhibition in vivo at 25 mg/kg with Mus musculus [2] is 10.6%; with Mus musculus [10] it was 26.5%; with Mus musculus [22], 16.5%. Besides, the Activity was 57.9 10^-2mm in the series with Mus musculus [3]; 37.2 10^-2mm with Mus musculus [4]; 48.9 10^-2mm with Mus musculus [5]; 35.3 10^-2mm with Mus musculus [8]; 45.8 10^-2mm in the series with Mus musculus [12]; 20.4 in the series with Mus musculus [14]. In addition, the Activity result in the series on Mus musculus [15] is recorded as “Non-toxic”; with Mus musculus [18], 61.2 10^-2mm; in the series on Mus musculus [19], “Non-toxic”; in the series with Mus musculus [20] it was 55.4 10^-2mm; with Mus musculus [24], 31 10^-2mm. Moreover, the result in the series on Mus musculus [7] and with Mus musculus [17] was Active. The values for the inhibition in vivo at 100 mg/kg in the series with Mus musculus [9], in the series on Mus musculus [21] and with Mus musculus [23] were 48.7%, 56.9% and 41.3%, respectively. For the same molecule, the inhibition in vivo at 200 mg/kg in the series with Mus musculus [11] was 14.5%; with Mus musculus [13], 17.7%.

A word on the inhibition in vivo: it is how much of the control response was suppressed.
